The subject of assay [1] is VCaP. The assay is described as follows: Downregulation of AR […] expression in human VCaP cells incubated for 24 hrs by qRT-PCR analysis. Format: functional, cell-based. The following applies: dose 25-2500 nM. Summed up: (§1)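 VCaP cells grown to 50% confluence, then treated with compound or DMSO (Methods state 16 h, legend states 24 h). Total RNA isolated, cDNA made from 1 µg RNA, SYBR Green qPCR run in triplicate. Expression by ΔΔCt, normalised to GAPDH. Three independent experiments, SEM.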
Background: Quantitative PCR measures a nucleic acid by following its amplification.

Assay [2] has as its target T1, Bromodomain-containing protein 4 (Homo sapiens, UniProt O60885). The assay is described as follows: Binding affinity to human partial length BRD4 BD1 (N44 to E168 residues) expressed in bacterial expression system using H4K5acIC8acK12acK16ac-biotinylated peptide as substrate preincubated for 30 mins followed by substrate addition by AlphaScreen assay.
The target in assay [3] is T2, Bromodomain-containing protein 3 (Homo sapiens, UniProt Q15059). As to the kind of experiment: Binding affinity to human partial length BRD3 BD1 (P24 to E144 residues) expressed in bacterial expression system assessed as change in melting temperature at 50 uM at 20 to 85 degreeC by SYPRO orange staining based thermal shift assay. Summed up:
(§2)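 DSF thermal shift. 10 µM BD in 50 mM HEPES, 500 mM NaCl pH 7.5, with 50 µM compound or DMSO-matched control and 1:1000 Sypro Orange (ex 465/em 590 nm). Ramp 20–85 °C at 0.03 °C/s. Tm taken as the midpoint between fluorescence max and min. At least three independent experiments, SEM in °C.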
Target sequence in this assay (Q15059 2-726 limits assumed): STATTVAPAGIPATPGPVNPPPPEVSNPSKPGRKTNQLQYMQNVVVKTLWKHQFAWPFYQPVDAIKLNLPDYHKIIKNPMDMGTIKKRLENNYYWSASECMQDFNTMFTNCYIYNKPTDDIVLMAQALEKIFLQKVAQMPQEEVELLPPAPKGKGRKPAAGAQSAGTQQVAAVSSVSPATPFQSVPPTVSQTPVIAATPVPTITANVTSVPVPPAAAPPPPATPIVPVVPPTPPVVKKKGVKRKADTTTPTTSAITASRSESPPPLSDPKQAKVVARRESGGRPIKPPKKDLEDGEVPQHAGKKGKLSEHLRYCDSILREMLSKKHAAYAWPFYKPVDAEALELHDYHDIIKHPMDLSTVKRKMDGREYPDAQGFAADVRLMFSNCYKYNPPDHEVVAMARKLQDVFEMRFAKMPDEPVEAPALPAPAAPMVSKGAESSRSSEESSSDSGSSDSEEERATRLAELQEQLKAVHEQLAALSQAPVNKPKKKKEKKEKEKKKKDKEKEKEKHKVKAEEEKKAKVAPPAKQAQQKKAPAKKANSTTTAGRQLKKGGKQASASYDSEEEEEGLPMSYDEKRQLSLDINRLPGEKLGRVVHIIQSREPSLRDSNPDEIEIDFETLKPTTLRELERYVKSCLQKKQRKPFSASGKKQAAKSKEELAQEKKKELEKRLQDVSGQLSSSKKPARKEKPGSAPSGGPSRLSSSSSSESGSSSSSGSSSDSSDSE

Assay [4] concerns the target T2, Bromodomain-containing protein 3. As to the kind of experiment: Induction of BRD3 degradation in human MDA-MB-231 cells at 10 uM incubated for 8 hrs in presence of MG132 by immunoblotting analysis. In kind it is cell-based.
Target sequence in this assay (Q15059 2-726 limits assumed): as above
The target of assay [5] is T1, Bromodomain-containing protein 4. As to the kind of experiment: Induction of BRD4 degradation in human MDA-MB-231 cells assessed as decrease in BET half life at 10 uM incubated for 8 hrs in presence of cycloheximide by immunoblotting analysis. Format: cell-based. The procedure, abridged:
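MDA-MB-231 time-course. Cells given 50 µg/mL cycloheximide plus DMSO, or 50 µg/mL cycloheximide plus 10 µM compound. RIPA lysates immunoblotted for BRD2, BRD3 and BRD4 with GAPDH as control.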
(A western blot detects proteins with antibodies after separation by electrophoresis.)

For assay [6], the target named is T2, Bromodomain-containing protein 3. The assay is described as follows: Binding affinity to human partial length BRD3 BD2 (G306 to P416 residues) expressed in bacterial expression system assessed as change in melting temperature at 50 uM at 20 to 85 degreeC by SYPRO orange staining based thermal shift assay. The procedure, abridged:
as §2
Target sequence in this assay (Q15059 2-726 limits assumed): as above

Assay [7] addresses T3, Bromodomain testis-specific protein (Homo sapiens, UniProt Q58F21). The assay is described as follows: Binding affinity to human partial length BRDT BD2 (K250 to E382 residues) expressed in bacterial expression system using H4K5acIC8acK12acK16ac-biotinylated peptide as substrate preincubated for 30 mins followed by substrate addition by AlphaScreen assay. The procedure, abridged:
(§3)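 AlphaScreen. Biotinylated H4K5acK8acK12acK16ac peptide added at equal concentration to protein for 30 min. Donor and acceptor beads (25 µg/mL each) added, ≥1 h in the dark. Triplicate, curve-fitted, SEM.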
In general terms: In Alpha technology, singlet oxygen from a donor bead excites a nearby acceptor bead.

For assay [8], the target named is T1, Bromodomain-containing protein 4. As to the kind of experiment: Induction of BRD4 degradation in human MDA-MB-231 cells at 0.025 to 2.5 uM incubated for 24 hrs by qRT-PCR analysis. Format: cell-based. The conditions noted are these: dose 0.025-2.5 µM. Summed up: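 MDA-MB-231 cells treated for 24 h at doses rising tenfold from 25 nM to 2.5 µM. Gene expression measured by qRT-PCR. SEM, n = 3.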

The target in assay [9] is T2, Bromodomain-containing protein 3. The assay is described as follows: Induction of BRD3 degradation in human MDA-MB-231 cells incubated for 16 hrs by immunoblotting analysis. In kind it is cell-based. The procedure, abridged:
(§4)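 MDA-MB-231 or PC-3 cells at 50% confluence in DMEM/10% FBS/pen-strep, treated 16 h with doses falling tenfold from 10 µM to 1 nM. RIPA lysates immunoblotted for BRD2, BRD3 and BRD4 with GAPDH as control. DC50 derived from band densitometry. SEM, n = 2.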

Assay [10] deals with T4, Bromodomain-containing protein 2 (Homo sapiens, UniProt P25440). As to the kind of experiment: Binding affinity to human partial length BRD2 BD1 (K71 to N194 residues) expressed in bacterial expression system using H4K5acIC8acK12acK16ac-biotinylated peptide as substrate preincubated for 30 mins followed by substrate addition by AlphaScreen assay. Summed up: as §3
Target sequence in this assay (P25440 whole entry, the tested form may be a part): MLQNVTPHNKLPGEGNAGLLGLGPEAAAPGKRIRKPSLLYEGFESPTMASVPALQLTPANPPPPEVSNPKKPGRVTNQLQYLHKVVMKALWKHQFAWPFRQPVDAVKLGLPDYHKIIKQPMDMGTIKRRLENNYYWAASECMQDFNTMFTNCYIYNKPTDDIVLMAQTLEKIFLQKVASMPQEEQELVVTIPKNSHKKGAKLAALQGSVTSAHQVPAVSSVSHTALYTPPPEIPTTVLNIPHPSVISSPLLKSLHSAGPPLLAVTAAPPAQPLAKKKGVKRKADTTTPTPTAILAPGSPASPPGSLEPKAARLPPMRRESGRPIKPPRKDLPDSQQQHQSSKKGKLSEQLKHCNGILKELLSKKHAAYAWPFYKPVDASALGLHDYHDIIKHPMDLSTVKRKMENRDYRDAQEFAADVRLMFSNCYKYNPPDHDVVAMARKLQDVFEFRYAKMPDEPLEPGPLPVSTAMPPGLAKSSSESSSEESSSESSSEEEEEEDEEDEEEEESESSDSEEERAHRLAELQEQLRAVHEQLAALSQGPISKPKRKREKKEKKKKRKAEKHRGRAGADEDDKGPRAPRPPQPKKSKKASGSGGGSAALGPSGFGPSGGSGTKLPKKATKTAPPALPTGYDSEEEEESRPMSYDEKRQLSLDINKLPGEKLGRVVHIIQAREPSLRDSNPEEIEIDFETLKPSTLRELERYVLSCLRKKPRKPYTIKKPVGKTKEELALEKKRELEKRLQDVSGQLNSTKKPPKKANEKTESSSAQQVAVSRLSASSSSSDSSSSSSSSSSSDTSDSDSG
The target in assay [11] is T3, Bromodomain testis-specific protein. As to the kind of experiment: Binding affinity to human partial length BRDT BD1 (N21 to E137 residues) expressed in bacterial expression system using H4K5acIC8acK12acK16ac-biotinylated peptide as substrate preincubated for 30 mins followed by substrate addition by AlphaScreen assay. The procedure, abridged:
as §3

Assay [12] relates to DU-145. As to the kind of experiment: Antiproliferative activity against AR-negative human DU-145 cells assessed as reduction in cell viability measured after 72 hrs by MTS assay. The conditions noted are these: DU-145, 72 h.
Assay [13] concerns the target T4, Bromodomain-containing protein 2. As to the kind of experiment: Binding affinity to human partial length BRD2 BD2 (E348to D455 residues) expressed in bacterial expression system using H4K5acIC8acK12acK16ac-biotinylated peptide as substrate preincubated for 30 mins followed by substrate addition by AlphaScreen assay. Summed up:
as §3
Target sequence in this assay (P25440 whole entry, the tested form may be a part): as above

A short description of assay [14]: Induction of degradation in human PC-3 cells incubated for 16 hrs by immunoblotting analysis.
Assay [15] relates to VCaP. The assay is described as follows: Antiproliferative activity against AR-positive human VCaP cells assessed as reduction in cell viability measured after 72 hrs by MTS assay. In kind it is functional, cell-based. Summed up: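 VCaP cells in 96-well plates, compound serially diluted in DMSO and run in triplicate wells for 72 h. MTS reagent added for 2 h, absorbance read at 490 nm. % cytotoxicity = (A_medium − A_treatment)/A_medium × 100. EC50 and SD taken from dose-response curves, at least three independent experiments.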

Assay [16] has as its target T4, Bromodomain-containing protein 2. The assay is described as follows: Binding affinity to human partial length BRD2 BD2 (E348 to D455 residues) expressed in bacterial expression system assessed as change in melting temperature at 50 uM at 20 to 85 degreeC by SYPRO orange staining based thermal shift assay. The procedure, abridged:
as §2
Target sequence in this assay (P25440 whole entry, looked up, the tested form may be a part): as the sequence (P25440 whole entry, the tested form may be a part) above

Assay [17] deals with T2, Bromodomain-containing protein 3. The assay is described as follows: Binding affinity to human partial length BRD3 BD1 (P24 to E144 residues) expressed in bacterial expression system using H4K5acIC8acK12acK16ac-biotinylated peptide as substrate preincubated for 30 mins followed by substrate addition by AlphaScreen assay. The procedure, abridged: as §3
Target sequence in this assay (Q15059 whole entry, the tested form may be a part): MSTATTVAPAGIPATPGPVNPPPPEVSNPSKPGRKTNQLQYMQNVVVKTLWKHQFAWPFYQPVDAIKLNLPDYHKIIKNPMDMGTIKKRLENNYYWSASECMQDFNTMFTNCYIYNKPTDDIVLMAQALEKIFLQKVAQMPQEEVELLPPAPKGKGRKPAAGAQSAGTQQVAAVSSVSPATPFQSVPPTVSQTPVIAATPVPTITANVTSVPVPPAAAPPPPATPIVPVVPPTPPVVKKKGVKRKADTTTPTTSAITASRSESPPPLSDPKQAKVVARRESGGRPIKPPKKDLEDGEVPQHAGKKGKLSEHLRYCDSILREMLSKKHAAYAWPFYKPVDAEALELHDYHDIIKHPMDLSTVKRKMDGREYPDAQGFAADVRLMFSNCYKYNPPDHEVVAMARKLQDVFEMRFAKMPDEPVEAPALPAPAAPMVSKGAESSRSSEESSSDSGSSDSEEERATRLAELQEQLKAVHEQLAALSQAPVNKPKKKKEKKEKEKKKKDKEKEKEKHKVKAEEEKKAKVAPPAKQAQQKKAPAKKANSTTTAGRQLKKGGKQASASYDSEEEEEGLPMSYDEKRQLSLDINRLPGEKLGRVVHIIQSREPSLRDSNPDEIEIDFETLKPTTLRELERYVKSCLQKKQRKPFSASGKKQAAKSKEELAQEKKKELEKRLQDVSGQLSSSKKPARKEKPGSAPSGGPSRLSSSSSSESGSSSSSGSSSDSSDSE
Assay [18] relates to VCaP. As to the kind of experiment: Downregulation of TMPRSS2 gene levels in human VCaP cells incubated for 24 hrs by qRT-PCR analysis. In kind it is functional, cell-based. The conditions noted are these: dose 25-2500 nM. The procedure, abridged: as §1
In assay [19] the test system is LNCaP. The assay is described as follows: Antiproliferative activity against androgen-sensitive human LNCaP cells assessed as reduction in cell viability measured after 72 hrs by MTS assay. In kind it is functional, cell-based. Summed up:
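MTS viability assay run in triplicate wells. Serial dilutions in DMSO were given, with DMSO as negative control and doxorubicin as positive control, and incubated 72 h. MTS reagent was added for 2 h and absorbance read at 490 nm. % cytotoxicity = (A_medium − A_treatment)/A_medium × 100. EC50 ± SD was taken from dose-response curves of at least three independent experiments.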

Assay [20] relates to VCaP. As to the kind of experiment: Downregulation of BRD4 mRNA levels in human VCaP cells at 25 to 2500 nM incubated for 24 hrs by qRT-PCR analysis. Format: functional, cell-based. The conditions noted are these: dose 25-2500 nM. The procedure, abridged:
as §1

The target of assay [21] is T1, Bromodomain-containing protein 4. The assay is described as follows: Induction of BRD4 degradation in human PC-3 cells incubated for 16 hrs by immunoblotting analysis. In kind it is cell-based. The procedure, abridged: as §4

A word on the IC50: it is the midpoint of a concentration-inhibition curve. For orientation: ΔTm means the change in melting temperature against a reference sample. By DC50 is commonly meant the concentration at which degradation of the target reaches its halfway point. The EC50 is the concentration at which the effect is half-maximal.

SMILES strings stand for the structures. Active and inactive are the calls of the source. The rule behind the calls is not given here.

Take `CC(=O)OC[C@]12CC[C@H]3[C@@H](C[C@H]4O[C@]45CC=CC(=O)[C@]35C)[C@]1(O)CC[C@@]2(O)[C@@](C)(O)[C@H]1CC(C)=C(C)C(=O)O1`: the Activity entry in [1], in assay [9], in assay [14], in [18] and in assay [21] was “Dose-Dependent Effect” each time. In addition, the half-inhibitory concentration (IC50) in [2] worked out at 17.9 nM; in assay [7], 119 nM; in assay [10] it was 103 nM; in [11] it was 403 nM; in [13] it was 244 nM; in assay [17], 7.11 nM. Further, the ΔTm stood at 12.5 °C in assay [3], 7.45 °C in [6] and 8.23 °C in [16]. Besides, the outcome in assay [4], in assay [8] and in assay [20] was inactive. Besides, the outcome in assay [5] was Active. For the same compound, the values for the DC50 in [9] and in [21] were 23.9 nM and 56.7 nM, respectively. The figures for the EC50 in assay [12], in [15] and in [19] were 263 nM, 30.5 nM and 21.6 nM, respectively.

The values above are taken from ChEMBL document CHEMBL5316292 (J Med Chem, 2023).
